Reference: ChEMBL document CHEMBL1153490, “Spiroadamantyl 1,2,4-trioxolane, 1,2,4-trioxane, and 1,2,4-trioxepane pairs: relationship between peroxide bond iron(II) reactivity, heme alkylation efficiency, and antimalarial activity” (Bioorg Med Chem Lett, 2009)
Values after ≈ are worked out from the molar mass of the structure shown.

Legend:
Plasmodium falciparum = experiment: Antimalarial activity against chloroquine-resistant Plasmodium falciparum K1 […]; type: functional, organism-based
Plasmodium berghei = experiment: Antimalarial activity as reduced parasitaemia after 3 days against Plasmodium berghei infected NMRI mice (Mus musculus) at 100 mg/kg peroral dose; type: functional; design: scale not given: the % may be the effect or the level left; details: route oral
Procedure, shortened: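 Groups of three P. berghei-infected NMRI mice were dosed orally one day post-infection at 100 mg/kg. Compounds were dissolved or suspended in 3% ethanol and 7% Tween 80.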

[1] = Induction of heme alkylation measured within 30 seconds by visible spectrophotometry; design: concentration or dose not given beside the values
[2] = tested on: Plasmodium falciparum (NF54); experiment: Antimalarial activity against chloroquine-sensitive Plasmodium falciparum NF54

| Compound | IC50 (Plasmodium falciparum) [µg/mL] | Activity (Plasmodium berghei) [%] | Activity [1] [%] | IC50 [2] [µg/mL] |
| --- | --- | --- | --- | --- |
| C[C@@]1(c2ccccc2)OOC2(O1)C1CC3CC(C1)CC2C3 (stereo not given in full) | 0.0029 (≈ 0.0101 µM) | 99 | 67 | 0.0034 (≈ 0.0119 µM) |
| c1ccc([C@H]2CCOC3(OO2)C2CC4CC(C2)CC3C4)cc1 (stereo not given in full) |  |  | 1 | > 1 |
| c1ccc([C@H]2COC3(OO2)C2CC4CC(C2)CC3C4)cc1 (stereo not given in full) | 0.0091 (≈ 0.0318 µM) | 96 | 55 | 0.019 (≈ 0.0663 µM) |
| CC(C)(N)CNC(=O)C[C@H]1CC[C@]2(CC1)OO[C@]1(O2)C2CC3CC(C2)CC1C3 |  |  | 83 |  |
| C[C@@H]1CC[C@H]2[C@@H](C)C(=O)O[C@@H]3O[C@@]4(C)CC[C@@H]1[C@]32OO4 [ARTEMISININ] |  | 98 |  | 0.0028 (≈ 0.00992 µM) |
| C1CCC2(CC1)COC1(OO2)C2CC3CC(C2)CC1C3 (stereo not given) | 0.054 (≈ 0.194 µM) | 0 | 45 | 0.044 (≈ 0.158 µM) |
| C1CC[C@]2(CC1)CCO[C@]1(OO2)C2CC3CC(C2)CC1C3 |  | 0 | 25 | > 1 |
| C[C@]1(c2ccccc2)COC2(OO1)C1CC3CC(C1)CC2C3 (stereo not given in full) | 0.019 (≈ 0.0632 µM) | 0 |  | 0.022 (≈ 0.0732 µM) |
| C1CCC2(CC1)OOC1(O2)C2CC3CC(C2)CC1C3 (stereo not given) |  | >99.99 | 86 | 0.0014 (≈ 0.0053 µM) |
| c1ccc([C@@H]2OOC3(O2)C2CC4CC(C2)CC3C4)cc1 (stereo not given in full) | 0.4 (≈ 1.47 µM) | 25 | 50 | > 1 |
